Reference: ChEMBL document CHEMBL2176909, “Kaurenoic acid from Sphagneticola trilobata Inhibits Inflammatory Pain: effect on cytokine production and activation of the NO-cyclic GMP-protein kinase G-ATP-sensitive potassium channel signaling pathway” (J Nat Prod, 2012)
Activity calls are given as the source filed them.

Key:
[1] = tested on: Mus musculus; test: Antihyperalgesic activity against thermal hyperalgesia in Swiss mouse assessed as increase in thermal nociceptive threshold at 10 mg/kg, po after 1.5 to 5.5 hrs by hot plate test; format: functional, organism-based; set-up: dose 10 mg/kg
Summary of the method: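 Male Swiss mice (25–30 g), 10 mg/kg po. Hot plate at 55 °C inside a glass cylinder. Two baseline latencies taken ≥10 min apart, then latency read at 1.5, 3.5 and 5.5 h after dosing. Endpoint is jumping or paw licking, with a 30 s cutoff.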

[2] = tested on: Mus musculus; test: Antihyperalgesic activity in carrageenan-induced mechanical hyperalgesia Swiss mouse model assessed as paw withdrawal latency at 1 mg/kg, po administered 30 mins prior to challenge by electronic pressure-meter test; format: functional, organism-based; set-up: dose 1 mg/kg
Summary of the method: (§1)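 Male Swiss mice dosed po (1–10 mg/kg, 2% DMSO in saline) 30 min before intraplantar carrageenin (100 μg/paw). Control indomethacin 5 mg/kg ip given 40 min before. Electronic pressure-meter readings at 1, 3 and 5 h, mean of three. Δ withdrawal threshold (g) is the post-stimulus reading minus zero-time. n = 5.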

[3] = tested on: Mus musculus; test: Antiinflammatory activity in Swiss mouse model assessed as inhibition of carrageenan-induced IL-1beta production in cutaneous plantar tissue at 10 mg/kg, po administered 30 mins prior to challenge measured 3 hrs post challenge by ELISA; format: functional, organism-based; set-up: dose 10 mg/kg
Summary of the method: (§2)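 Swiss mice given 10 mg/kg po 30 min before intraplantar carrageenin (100 μg/paw). At 3 h, plantar skin is removed under terminal anesthesia and homogenized in buffer with protease inhibitors. IL-1β and TNF-α measured by ELISA, as pg/paw. Saline-injected paws serve as controls. n = 5.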

[4] = tested on: Mus musculus; test: Antinociceptive activity against formalin-induced pain in Swiss mouse assessed as inhibition of paw licking at 10 mg/kg, po administered 30 mins prior to formalin challenge; format: functional, organism-based; set-up: dose 10 mg/kg
Summary of the method: (§3)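 Swiss mice dosed 10 mg/kg po 30 min before intraplantar formalin (25 μL of 1.5% in saline). Flinches and licking time counted over 0–30 min in 5-min bins and reported as 0–15 and 15–30 min phases. n = 6.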

[5] = tested on: Mus musculus; test: Antihyperalgesic activity in carrageenan-induced mechanical hyperalgesia Swiss mouse model assessed as paw withdrawal latency at 3 mg/kg, po administered 30 mins prior to challenge measured after 1 to 3 hrs post stimulus by electronic pressure-meter test; format: functional, organism-based; set-up: dose 3 mg/kg; summary of the method: as §1
[6] = tested on: Mus musculus; test: Antihyperalgesic activity in PGE2-induced mechanical hyperalgesia Swiss mouse model assessed as paw withdrawal latency at 10 mg/kg, po administered 30 mins prior to challenge measured at 3 hrs post compound treatment by electronic pressure-meter test; format: functional, organism-based; set-up: dose 10 mg/kg
Summary of the method: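 Male Swiss mice given 10 mg/kg po (vehicle 2% DMSO in saline) 30 min before intraplantar PGE2 (100 ng/paw). Electronic pressure-meter test 3 h after stimulus, each value the mean of three readings. Result is Δ withdrawal threshold (g), zero-time mean subtracted. n = 5.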

[7] = tested on: Mus musculus; test: Gastrointestinal toxicity in Swiss mouse assessed as increase in stomach MPO activity at 10 mg/kg, po for 7 days measured over 7 days relative to vehicle-treated control; format: organism-based; set-up: dose 10 mg/kg, route oral; conditions: in vivo, 168 h
Summary of the method: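 Mice dosed po daily for 7 days: vehicle (2% DMSO/saline or Tris/HCl pH 8.0), 10 mg/kg, or indomethacin 2.5 mg/kg. Stomach is homogenized in 50 mM phosphate buffer pH 6.0 with 0.5% HTAB. Supernatant is reacted with o-dianisidine/H2O2 and read at 450 nm. Results expressed as neutrophils ×10^4/mg tissue from a neutrophil standard curve. n = 8.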

[8] = tested on: Mus musculus; test: Antinociceptive activity in Swiss mouse assessed as inhibition of PBQ-induced writhing at 10 mg/kg, po administered 30 mins prior to PBQ challenge; format: functional, organism-based; set-up: dose 10 mg/kg
Summary of the method: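 Swiss mice dosed po (10 mg/kg) 30 min before ip PBQ (1890 μg/kg in 2% DMSO/saline). Indomethacin 5 mg/kg ip given 40 min before. Cumulative writhing score over 20 min. n = 6.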

[9] = tested on: Mus musculus; test: Antihyperalgesic activity in complete Freund's adjuvant-induced Swiss mouse pain model assessed as paw withdrawal latency at 10 mg/kg, po starting 1 hr post challenge for 7 days measured after 2 to 7 days by electronic pressure-meter test; format: functional, organism-based; set-up: dose 10 mg/kg
Summary of the method: (§4)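 Male Swiss mice injected intraplantar with CFA (10 μL/paw). Dosing is daily from 1 h after CFA for 7 days, either 10 mg/kg po or indomethacin 5 mg/kg ip. Electronic pressure-meter Δ withdrawal threshold (g) measured every 24 h. n = 6.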

[10] = tested on: Mus musculus; test: Hepatotoxicity in Swiss mouse assessed as change in plasma AST level at 10 mg/kg, po for 7 days measured over 7 days relative to vehicle-treated control; format: toxicity, organism-based; set-up: dose 10 mg/kg, route oral; conditions: in vivo, 168 h
Summary of the method: (§5)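 Mice dosed po daily for 7 days: vehicle (2% DMSO/saline or Tris/HCl pH 8.0), 10 mg/kg, or indomethacin 2.5 mg/kg. Heparinized blood is drawn under terminal anesthesia, and plasma AST and ALT are measured with a diagnostic kit. n = 8.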

[11] = tested on: Mus musculus; test: Antinociceptive activity in po dosed Swiss mouse assessed as inhibition of acetic acid-induced writhing administered 30 mins prior to acetic acid challenge; format: functional, organism-based
Summary of the method: (§6)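 Mice dosed ip or po (3–30 mg/kg, 2% DMSO in saline) 30 min before ip acetic acid (0.8% v/v, 10 mL/kg). Indomethacin 5 mg/kg ip given 40 min before. Cumulative writhing score over 20 min. n = 6.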

[12] = tested on: Mus musculus; test: Hepatotoxicity in Swiss mouse assessed as change in plasma ALT level at 10 mg/kg, po for 7 days measured over 7 days relative to vehicle-treated control; format: toxicity, organism-based; set-up: dose 10 mg/kg, route oral; conditions: in vivo, 168 h; summary of the method: as §5
[13] = tested on: Mus musculus; test: Antihyperalgesic activity in carrageenan-induced mechanical hyperalgesia Swiss mouse model assessed as paw withdrawal latency at 10 mg/kg, po administered 30 mins prior to challenge measured after 1 to 5 hrs post stimulus by electronic pressure-meter test; format: functional, organism-based; set-up: dose 10 mg/kg; summary of the method: as §1
[14] = tested on: Mus musculus; test: Antinociceptive activity in Swiss mouse assessed as inhibition of acetic acid-induced writhing at 3 to 30 mg/kg, ip administered 30 mins prior to acetic acid challenge; format: functional, organism-based; summary of the method: as §6
[15] = tested on: Mus musculus; test: Antihyperalgesic activity in carrageenan-induced mechanical hyperalgesia Swiss mouse model assessed as paw withdrawal latency at 10 mg/kg, po administered 30 mins prior to challenge measured after 1 to 5 hrs post challenge by electronic pressure-meter test in presence of PKG inhibitor KT5823; format: functional, organism-based; set-up: dose 10 mg/kg
Summary of the method: (§7)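 Pretreatment ip: ODQ 0.3 mg/kg in 2% DMSO/saline at 30 min, KT5823 0.5 μg/mouse in 2% DMSO/saline at 5 min, or glybenclamide 0.3 mg/kg in 5% Tween 80/saline at 45 min. Each is followed by 10 mg/kg po, then intraplantar carrageenin (100 μg/paw) 30 min later. Pressure-meter Δ threshold (g) at 1, 3 and 5 h. n = 5.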

[16] = tested on: Mus musculus; test: Antiinflammatory activity in Swiss mouse model assessed as inhibition of carrageenan-induced TNFalpha production in cutaneous plantar tissue at 10 mg/kg, po administered 30 mins prior to challenge measured 3 hrs post challenge by ELISA; format: functional, organism-based; set-up: dose 10 mg/kg; summary of the method: as §2
[17] = tested on: Mus musculus; test: Antihyperalgesic activity in carrageenan-induced mechanical hyperalgesia Swiss mouse model assessed as paw withdrawal latency at 10 mg/kg, po administered 30 mins prior to challenge measured after 1 to 5 hrs post challenge by electronic pressure-meter test in presence of 10 mg/kg L-NAME; format: functional, organism-based
Summary of the method: (§8)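 Swiss mice given L-NAME (10–90 mg/kg ip) 60 min before 10 mg/kg po. Intraplantar carrageenin (100 μg/paw) 30 min later. Mechanical threshold by electronic pressure-meter at 5 h, reported as Δ withdrawal threshold (g). n = 5.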

[18] = tested on: Mus musculus; test: Antihyperalgesic activity in complete Freund's adjuvant-induced Swiss mouse pain model assessed as paw withdrawal latency at 10 mg/kg, po starting 1 hr post challenge for 7 days measured on day 1 post challenge by electronic pressure-meter test; format: functional, organism-based; set-up: dose 10 mg/kg; summary of the method: as §4
[19] = tested on: Mus musculus; test: Antihyperalgesic activity in carrageenan-induced mechanical hyperalgesia Swiss mouse model assessed as paw withdrawal latency at 10 mg/kg, po administered 30 mins prior to challenge measured after 1 to 5 hrs post challenge by electronic pressure-meter test in presence of glibenclamide; format: functional, organism-based; set-up: dose 10 mg/kg; summary of the method: as §7
[20] = tested on: Mus musculus; test: Toxicity in Swiss mouse assessed as effect on muscle-relaxing effect at 10 mg/kg, po after 1.5 to 5.5 hrs by roto-rod test; format: organism-based; set-up: dose 10 mg/kg, route oral; conditions: in vivo
Summary of the method: (§9)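 Rota-rod turning at 22 rpm. Mice are pre-selected 24 h earlier by staying on for two 120 s periods. Dosing is vehicle (20% Tween 80/saline) or 10 mg/kg po, with testing at 1.5, 3.5 and 5.5 h and a 120 s cutoff. n = 6.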

[21] = tested on: Mus musculus; test: Antihyperalgesic activity in carrageenan-induced mechanical hyperalgesia Swiss mouse model assessed as paw withdrawal latency at 10 mg/kg, po administered 30 mins prior to challenge measured after 1 to 5 hrs post challenge by electronic pressure-meter test; format: functional, organism-based; set-up: dose 10 mg/kg; summary of the method: as §1
[22] = tested on: Mus musculus; test: Antiinflammatory activity in complete Freund's adjuvant-induced Swiss mouse pain model assessed as inhibition of paw licking at 10 mg/kg, po administered 30 mins prior to challenge; format: functional, organism-based; set-up: dose 10 mg/kg
Summary of the method: (§10)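 10 mg/kg po (or vehicle) given 30 min before intraplantar CFA (10 μL/paw) in Swiss mice. Paw flinches and licking time counted over 30 min as cumulative totals. n = 6.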

[23] = tested on: Mus musculus; test: Antihyperalgesic activity in carrageenan-induced mechanical hyperalgesia Swiss mouse model assessed as paw withdrawal latency at 10 mg/kg, po administered 30 mins prior to challenge measured after 1 to 5 hrs post challenge by electronic pressure-meter test in presence of soluble […] inhibitor ODQ; format: functional, organism-based; set-up: dose 10 mg/kg; summary of the method: as §7
[24] = tested on: Mus musculus; test: Antihyperalgesic activity in carrageenan-induced mechanical hyperalgesia Swiss mouse model assessed as paw withdrawal latency at 10 mg/kg, po administered 30 mins prior to challenge measured after 1 to 5 hrs post challenge by electronic pressure-meter test in presence of 90 mg/kg L-NAME; format: functional, organism-based; summary of the method: as §8
[25] = tested on: Mus musculus; test: Toxicity in Swiss mouse assessed as sedative effect at 10 mg/kg, po after 1.5 to 5.5 hrs by roto-rod test; format: organism-based; set-up: dose 10 mg/kg, route oral; conditions: in vivo; summary of the method: as §9
[26] = tested on: Mus musculus; test: Antinociceptive activity against formalin-induced pain in Swiss mouse assessed as inhibition of paw flinching at 10 mg/kg, po administered 30 mins prior to formalin challenge; format: functional, organism-based; set-up: dose 10 mg/kg; summary of the method: as §3
[27] = tested on: Mus musculus; test: Antihyperalgesic activity in carrageenan-induced mechanical hyperalgesia Swiss mouse model assessed as paw withdrawal latency at 10 mg/kg, po administered 30 mins prior to challenge measured after 1 to 5 hrs post challenge by electronic pressure-meter test in presence of 30 mg/kg L-NAME; format: functional, organism-based; summary of the method: as §8
[28] = tested on: Mus musculus; test: Antiinflammatory activity in complete Freund's adjuvant-induced Swiss mouse pain model assessed as inhibition of paw flinching at 10 mg/kg, po administered 30 mins prior to challenge; format: functional, organism-based; set-up: dose 10 mg/kg; summary of the method: as §10
[29] = tested on: Mus musculus; test: Antihyperalgesic activity in po dosed carrageenan-induced mechanical hyperalgesia Swiss mouse model assessed as paw withdrawal latency administered 30 mins prior to challenge by electronic pressure-meter test; format: functional, organism-based; summary of the method: as §1

`C=C1C[C@@]23CC[C@H]4[C@@](C)(CCC[C@@]4(C)C(=O)O)[C@@H]2CC[C@@H]1C3` [KAURENOIC ACID] was tested, and the Activity [1] was “inactive”, the Activity [2] was “inactive” and the inhibition [3] was “Active”. For the same compound, the inhibition [4] was “Active”, the Activity [5] was “Active” and the Activity [6] was “Active”. For the same compound, the Activity [7] was “Non-toxic”, the inhibition [8] was “Active” and the Activity [9] was “Active”. The Activity [10] was “Non-toxic”, the inhibition [11] was “Dose-dependent effect” and the Activity [12] was “Non-toxic”. For the same compound, the Activity [13] was “Active”, the inhibition [14] was “Active” and the Activity [15] was “inactive”. For the same compound, the inhibition [16] was “Active”, the Activity [17] was “Active” and the Activity [18] was “inactive”. The Activity [19] was “inactive”, the Activity [20] was “Non-toxic” and the Activity [21] was “Active”. The inhibition [22] was “Active”, the Activity [23] was “inactive” and the Activity [24] was “inactive”. The Activity [25] was “Non-toxic”, the inhibition [26] was “Active” and the Activity [27] was “inactive”. For the same compound, the inhibition [28] was “Active” and the Activity [29] was “Dose-dependent effect”.
